High-throughput results: PubChem, several laboratories
GalR3 antagonist – blocks the human galanin receptor 3; HEK293 GalR3-CNG cAMP membrane potential fluorescence; galR3 body fused to GalR1 C-terminus; inhibition, % at 3 µM; 360,000 compounds, 0.44% hits; AID 651719;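 active means inhibition above the screen-wide average plus 3 SD, cut at about 13% in these data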;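 further: forskolin and galanin both at EC90 stimulate the cells; cAMP rise reported by CNG channel membrane potential dye signal; 0% = forskolin plus galanin with DMSO and 100% = forskolin alone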
Target sequence (O60755 1-299 limits assumed): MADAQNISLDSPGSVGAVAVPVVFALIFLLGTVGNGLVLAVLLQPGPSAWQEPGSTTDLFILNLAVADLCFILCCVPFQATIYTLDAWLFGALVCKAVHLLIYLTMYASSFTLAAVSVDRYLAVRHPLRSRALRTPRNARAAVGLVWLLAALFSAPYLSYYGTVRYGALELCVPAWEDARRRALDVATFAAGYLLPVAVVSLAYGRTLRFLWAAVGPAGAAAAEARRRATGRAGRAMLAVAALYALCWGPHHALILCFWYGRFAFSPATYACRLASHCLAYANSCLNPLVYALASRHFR
NR1D1 modulator – Rev-erb alpha (human) modulation. 370,000 compounds, 0.79% hits. P20393. AID 1259318. activity, % at 10 µM. Rev-erbα–FITC-DNA binding, fluorescence polarization, 90 min;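 active means activity above about 14%, limit read from the data; passing the limit was not always enough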;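 further: 0% = DMSO wells with 35 nM protein and 100% = DMSO wells with 750 nM protein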
NR2E3 ag-1 – NR2E3 (human) agonism. Q9Y5X4. inhibition of corepressor binding, % at 4.78 µM. 320,000 compounds, 0.12% hits. GST-NR2E3/biotin-RetCOR TR-FRET, 1536-well;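 active means percent inhibition above the cutoff of mean plus 3 SD of all tested compounds, set per screening campaign, cut at about 20% in these data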;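 further: 0% = DMSO wells and 100% = biotin wells as full block of FRET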
Target sequence (Q9Y5X4 whole entry, looked up): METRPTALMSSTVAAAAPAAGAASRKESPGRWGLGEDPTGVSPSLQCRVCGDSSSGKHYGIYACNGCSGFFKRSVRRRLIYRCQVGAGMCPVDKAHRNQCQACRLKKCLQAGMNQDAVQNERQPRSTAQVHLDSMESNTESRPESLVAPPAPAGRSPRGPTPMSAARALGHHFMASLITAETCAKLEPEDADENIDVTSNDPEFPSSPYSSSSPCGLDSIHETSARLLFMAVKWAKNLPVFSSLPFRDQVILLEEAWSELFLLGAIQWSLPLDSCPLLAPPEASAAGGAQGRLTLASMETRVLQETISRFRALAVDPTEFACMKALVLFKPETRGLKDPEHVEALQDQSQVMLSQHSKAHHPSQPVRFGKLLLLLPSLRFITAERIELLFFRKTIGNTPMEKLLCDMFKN
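Assay system: NR2E3–RetCOR corepressor complex. Quantity: 1.35 nM GST-NR2E3. Buffer or medium: pH 7.5 Tris-based buffer. Reagent: biotinylated RetCOR corepressor at 7 nM final. Schedule: 5 h at 4 °C. Detection: TR-FRET, emission read at 617 and 671 nm. Replicates: one well per compound, singlicate testing.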
NR2E3 ag-2 – activates human NR2E3 receptor; Q9Y5X4; CHO-S Gal4-NCOR/VP16-NR2E3 two-hybrid, luciferase; inhibition of corepressor binding, % at 3.98 µM; 360,000 compounds, 0.35% hits;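 active means inhibition above the mean of all tested compounds plus 3 SD, cut at about 70% in these data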;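 further: 0% = DMSO with NR2E3 transfected cells and 100% = cells lacking NR2E3 construct; higher means lower luciferase signal from less NR2E3 corepressor binding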
PG9 Ab binder – binds the HIV-1 gp120 antibody PG9; inhibition, % at 6.7 µM; 360,000 compounds, 0.43% hits; TR-FRET gp120-PG9 antibody binding; in the data active means inhibition above about 8.5%
NR2E3 ag confirm – NR2E3 agonism confirmed in two-hybrid assay | shares compounds with NR2E3 ag-2 | CHO-S mammalian two-hybrid NR2E3-NCOR, luciferase luminescence | inhibition, % at 3.98 µM | 2,300 compounds, 51% hits | AID 624378;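 active means average inhibition above a cutoff equal to the mean inhibition of all tested compounds plus one SD, cut at about 70% in these data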;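 further: 0% = DMSO in NR2E3 cells and 100% = DMSO in cells lacking NR2E3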
VP16 counter – GAL4-VP16 reporter inhibition in NR2E3 agonist counterscreen. 2,300 compounds, 29% hits. shares compounds with NR2E3 ag-2. CHO-S GAL4-VP16 luciferase reporter, luminescence. inhibition, % at 3.98 µM. AID 624379;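 active means mean inhibition above a cutoff equal to the average over all tested compounds plus one standard deviation, cut at about 70% in these data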;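 further: luciferase from a UAS reporter driven by GAL4-VP16 transactivation; 0% = DMSO with VP16-transfected cells and 100% = DMSO with cells lacking VP16; higher means less reporter light so more repression of VP16 activity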
* = called active by the depositor; nt = not tested or not shown. A selection: hits, their analogues and other compounds. The true share with any hit is near 1.8%.

SMILES | GalR3 antagonist | NR1D1 modulator | NR2E3 ag-1 | NR2E3 ag-2 | PG9 Ab binder | NR2E3 ag confirm | VP16 counter
O=C(Nc1ccc(OCC(F)(F)C(F)F)c(C(F)(F)F)c1)c1ccc(Cl)cc1 | -6.2 | 0.3 | -1.8 | 89.9* | -0.1 | 11.6 | 48.0
COc1ccc(C2/C(=C(\O)c3ccc4c(c3)OCCO4)C(=O)C(=O)N2Cc2cccnc2)cc1 (centres undefined) | 2.3 | 2.8 | 10.3 | -25.8 | 7.9 | nt | nt
CC1(C)O[C@@H]2CC3C4CCC5=CC(=O)C=C[C@]5(C)C4[C@@H](O)C[C@]3(C)[C@]2(C(=O)CO)O1 (some centres undefined) | nt | -7.4 | nt | nt | nt | nt | nt
COC(=O)c1cc2c(c3c4cc(C)ccc4n(S(=O)(=O)c4ccc(OC)cc4)c13)C(=O)N(C)C2 | -6.8 | 3.3 | nt | nt | 0.3 | nt | nt
O=C(c1ccc(CSc2nc3ccncc3[nH]2)cc1)N1CCN(c2cccc(Cl)c2)CC1 | nt | -0.6 | 2.1 | 87.9* | 0.3 | 97.5* | 69.3
COc1cccc(C(=O)NCCN2C(=O)C3C4C=CC(C4)C3C2=O)c1 (centres undefined) | nt | 6.1 | nt | nt | nt | nt | nt
Cc1nn(-c2ccccc2Cl)c(Cl)c1/C=N/Nc1nc2ccccc2s1 | -1.7 | -4.5 | -4.0 | 51.7 | -3.2 | 77.4* | 67.1
COC(=O)c1c(NC(=S)NC(=O)c2ccco2)sc2c1CCCC2 | -2.0 | -0.1 | -3.2 | 24.5 | 0.7 | nt | nt
Cc1sc2ncnc(NCc3ccco3)c2c1C | -4.9 | -8.8 | -2.3 | 34.0 | 1.4 | nt | nt
COc1ccc(CNCCc2ccc(Cl)cc2)cc1OCc1ccccc1 | nt | nt | -1.2 | 47.9 | nt | 82.3* | 71.2*
CC(C)NC(=S)N/N=C1\CCCCC1C1CCCCC1 (centres undefined) | -4.8 | 9.3 | 0.8 | 67.1 | -0.7 | -15.8 | -0.1
O=S(=O)(NCc1cn(Cc2ccccc2)nn1)c1ccccc1Br | nt | 6.0 | nt | nt | nt | nt | nt
O=C(c1ccccc1)n1ccc2ccc(-c3ccc4ccn(C(=O)c5ccccc5)c4c3)cc21 | nt | -3.0 | nt | nt | nt | nt | nt
COc1ccc(CN(C)CC#Cc2ccccc2)c(OC)c1 | nt | 0.3 | nt | nt | nt | nt | nt
COc1cc2c(cc1NC(=O)C(C)N1CCN(S(=O)(=O)c3ccc(C)c(C)c3)CC1)oc1ccccc12 (centres undefined) | -3.4 | -1.6 | 0.3 | -20.9 | -0.1 | nt | nt
CCCCCN1CCCCC(NC(=O)c2cccc(F)c2)C1=O (centres undefined) | nt | 1.0 | nt | nt | nt | nt | nt
O=Nc1ccc(O)c2ncccc12 | 1.1 | -3.1 | -5.2 | 55.5 | -3.8 | 58.0 | 21.0
O=C(CCCN1C(=O)/C(=C/c2ccccc2Cl)SC1=S)NCCCN1CCOCC1 | 1.5 | -6.6 | 2.1 | 77.7* | -3.0 | -18.3 | 63.0
COC(=O)c1ccc(NC(=O)c2ccc3c(c2)C(=O)N(Cc2cccnc2)C3=O)cc1 | -2.7 | 4.2 | 1.3 | 3.6 | -1.5 | nt | nt
CCOc1ccc(CN(C)Cc2cc(=O)oc3c(C)c(C)ccc23)cc1OC | -3.4 | -2.2 | nt | 86.2* | 0.0 | 88.2* | 80.6*
CC(C)c1cc(C(C)C)c(S(=O)(=O)NCC(=O)N2CCN(c3ncccn3)CC2)c(C(C)C)c1 | nt | -2.0 | nt | nt | nt | nt | nt
S=C(NCCc1ccccc1)NCCc1ccccc1 | -3.9 | 6.3 | -0.2 | -86.0 | -1.3 | nt | nt
O=C(NCc1ccc(C(F)(F)F)cc1)C1CC(c2ccc(C(F)(F)F)cc2)=NO1 (centres undefined) | -5.5 | -2.0 | 2.0 | 80.9* | -0.5 | 80.9* | 60.4
CN1C(=O)c2cc(NC(=O)Nc3ccccc3)ccc2OC[C@H]2O[C@@H](CC(=O)NCc3ccc(-c4ccccc4)cc3)CC[C@@H]21 | nt | 21.1 | nt | nt | nt | nt | nt
CC(Sc1nc(N)cc(=O)[nH]1)C(=O)Nc1sc2c(c1C#N)CCCC2 (centres undefined) | -1.1 | -2.8 | 1.1 | 50.6 | -0.5 | 60.8 | 61.3
SMILES | GalR3 antagonist | NR1D1 modulator | NR2E3 ag-1 | NR2E3 ag-2 | PG9 Ab binder | NR2E3 ag confirm | VP16 counter
Cc1ccc2cc(C#N)c(SCC(=O)NCC3CCCO3)nc2c1 (centres undefined) | -4.5 | 11.3 | 1.1 | -27.0 | -1.5 | nt | nt
OCC1OC(n2ccc3c2ncn2ncnc32)C(O)C1O (centres undefined) | -6.8 | 4.7 | nt | 57.5 | -3.1 | 7.5 | 12.6
COc1cccc(CN(C)C(=O)c2cc(COc3ccc(-n4cncn4)cc3)on2)c1 | -1.9 | 6.0 | 2.9 | 66.4 | 1.7 | 45.9 | 40.8
CCC(Sc1nc(C)cc(=O)[nH]1)C(=O)Nc1sc2c(c1C#N)CCCC2 (centres undefined) | -2.7 | 4.0 | 0.7 | 88.1* | 0.1 | 76.3* | 52.8
COc1ccc(NS(=O)(=O)c2ccc(-c3coc(C)n3)cc2)cc1 | -7.0 | 4.2 | 0.2 | 42.9 | -1.1 | nt | nt
CCOc1ccc(-n2c(SCC(=O)Nc3ccccc3-c3ccccc3)nnc2-c2ccccc2)cc1 | nt | -2.6 | nt | nt | nt | nt | nt
O=C(CNC(=O)c1ccc(Cl)cc1)NO | nt | 1.8 | nt | nt | nt | nt | nt
COc1ccc(NC2c3ccccc3C(=O)N2Cc2ccccc2Cl)cc1OC (centres undefined) | -5.0 | 0.0 | -0.8 | 69.2 | -2.1 | 71.2* | -7.8
CCN(CC)S(=O)(=O)c1cccc(NC(=O)Nc2cccc(C(F)(F)F)c2)c1 | -6.1 | 1.5 | -1.5 | 74.8* | -2.0 | 65.2 | 53.1
COc1ccc(S(=O)(=O)N2CCCCC2)cc1NC(=S)Nc1ccccc1 | -8.2 | 2.6 | -2.6 | 90.7* | -0.1 | 86.4* | -12.2
O=c1c2c(nc3c(-c4ccc(Cl)cc4)c[nH]n13)CCC2 | -0.6 | 0.7 | -5.8 | 77.4* | 0.3 | 66.0 | 49.6
CSc1ccc(-c2cnc(N3CCC(C(N)=O)CC3)s2)cc1 | nt | 0.5 | nt | nt | nt | nt | nt
Cc1cc(C)c(C#N)c(SCC(=O)c2cccs2)n1 | -2.9 | 7.0 | 3.3 | -89.8 | 3.9 | nt | nt
Cc1nc2ccc(S(=O)(=O)Nc3cccc(-c4nc5cccnc5s4)c3C)cc2s1 | nt | 1.6 | 1.9 | 97.5* | 1.3 | 95.0* | 86.3*
CN=c1scc(-c2cccs2)n1/N=C/c1ccccc1O | -6.5 | 5.5 | -1.6 | 95.4* | -1.1 | 90.0* | 82.3*
CN=c1scc(-c2cccs2)n1/N=C/c1ccc(O)c(O)c1O | -0.1 | 0.2 | 0.9 | -142.6 | -2.9 | nt | nt
O=C1C(=O)N(Cc2ccc(-c3ccc(Cl)nc3)cc2)c2ccc(OC(F)(F)F)cc21 | nt | 1.2 | nt | nt | nt | nt | nt
CCOC(=O)CSc1nnc(-c2cccs2)n1-c1ccccc1 | 3.2 | 3.0 | 1.1 | -14.8 | 1.4 | nt | nt
COc1ccc(Cn2ccc3ccc(-c4ccc5ccn(Cc6ccc(OC)cc6)c5c4)cc32)cc1 | nt | 1.3 | nt | nt | nt | nt | nt
Cc1cc(-c2nnc(SCC(=O)Nc3ccccc3C(F)(F)F)o2)c(C)n1-c1ccccc1 | -2.0 | 4.6 | -1.1 | 49.7 | 0.5 | 29.4 | -7.9
CCN(CC)c1ccc(C(=O)NNC(=O)CCl)cc1 | 0.9 | -8.6 | -3.4 | -9.7 | -3.0 | nt | nt
CCCCNC(=O)C[C@H]1C[C@@]2(C(=O)OC)C(=C[C@H](C(C)C)O[C@@H]2C2CC2)N(CCC2=CCCCC2)C1=O | nt | -2.0 | nt | nt | nt | nt | nt
O=C(COc1ccccc1[N+](=O)[O-])N1CCC(Cc2ccccc2)CC1 | -1.1 | 3.5 | -0.5 | -12.6 | 1.1 | nt | nt
CCOC(=O)CC[C@@]1(C(=O)OCC)C[C@@H](CC(=O)NCc2ccc(C)o2)C(=O)N2CCCC=C21 | nt | 5.4 | nt | nt | nt | nt | nt
CN(C(=O)c1ccc(NC(=O)Cc2ccc(NC(=O)C3CCN(C(=O)C4CCCC4)CC3)cc2)cc1)C1CCCC1 | -5.8 | 12.1 | nt | -36.3 | -0.9 | nt | nt
